Measurements from ChEMBL document CHEMBL1130071, “Pyrrolomorphinans as delta opioid receptor antagonists. The role of steric hindrance in conferring selectivity” (J Med Chem, 1997).

What was measured:
[1] = target: Delta-type opioid receptor (Mus musculus, UniProt P32300); assay: Binding affinity against Opioid receptor delta 1 receptor binding in ICR mouse brain membranes using the radioligand [3H]naltrindole; assay type: cell membranes, Membrane
How it was run: (§1)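 Competition binding on ICR mouse brain membranes using selective radioligands: [3H]naltrindole (δ), [3H]DAMGO (μ), [3H]U69593 (κ). Ki reported as mean ± SEM of at least three determinations.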

[2] = target: Mu-type opioid receptor (Cavia porcellus) (UniProt P97266); assay: Agonist activity against guinea pig ileum Opioid receptor mu 1; assay type: functional, tissue-based
How it was run: (§2)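 Agonist activity in MVD or GPI preparations; ligands that were not full agonists tested at 1 µM, activity expressed as percent of maximal response.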

[3] = target: Kappa-type opioid receptor (Homo sapiens) (UniProt P41145); assay: Selectivity ratio measured as the delta IC50 to that of kappa IC50 values.; assay type: functional
[4] = target: Delta-type opioid receptor (Mus musculus) (UniProt P32300); assay: Activity against Opioid receptor delta 1 on electrically stimulated mouse vas deferens using DADLE as agonist; assay type: functional, tissue-based
How it was run: (§3)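 Antagonist test in electrically stimulated smooth muscle, DADLE in MVD, morphine or ethylketazocine in GPI: ligand (100 nM) preincubated with the preparation 15 min before agonist testing. IC50 ratio = agonist IC50 with test compound / control IC50 in same preparation; Ke = [antagonist]/(IC50 ratio − 1).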

[5] = target: Delta-type opioid receptor (Homo sapiens) (UniProt P41143); assay: Selectivity ratio measured as the mu Ki to that of delta Ki values.
How it was run: (§4)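 Ki selectivity ratio = Ki at κ or μ (ICR mouse brain membranes, [3H]U69593 or [3H]DAMGO) divided by Ki at δ ([3H]naltrindole competition).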

[6] = target: Mu-type opioid receptor (Homo sapiens) (UniProt P35372); assay: Selectivity ratio measured as the delta IC50 to that of mu IC50 values.; assay type: functional
[7] = target: Kappa-type opioid receptor (Mus musculus, UniProt P33534); assay: Binding affinity against Opioid receptor kappa 1 binding in ICR mouse brain membranes using the radioligand [3H]U-69593; assay type: cell membranes, Membrane; how it was run: as §1
[8] = target: Kappa-type opioid receptor (Cavia porcellus) (UniProt P41144); assay: Agonist activity against guinea pig ileum kappa receptor relative to ethylketazocine; assay type: functional, tissue-based; how it was run: as §2
[9] = target: Delta-type opioid receptor (Mus musculus) (UniProt P32300); assay: Agonist activity in mouse vas deferens assay relative to DADLE; assay type: functional, tissue-based; how it was run: as §2
Mu-type opioid receptor = Mu-type opioid receptor (Mus musculus, UniProt P42866); assay: Binding affinity against Opioid receptor mu 1 binding in ICR mouse brain membranes using the radioligand [3H][Ala2,Glyol5]enkephalin; assay type: cell membranes, Membrane; how it was run: as §1
[10] = target: Delta-type opioid receptor (Homo sapiens) (UniProt P41143); assay: Selectivity ratio measured as the kappa Ki to that of delta Ki values.; how it was run: as §4
[11] = target: Mu-type opioid receptor (Cavia porcellus) (UniProt P97266); assay: Agonist guinea pig ileum; assay type: functional, tissue-based; how it was run: as §2
[12] = target: Mu-type opioid receptor (Cavia porcellus) (UniProt P97266); assay: Agonist guinea pig ileum (Opioid receptor mu 1); assay type: functional, tissue-based; how it was run: as §2
[13] = target: Kappa-type opioid receptor (Cavia porcellus) (UniProt P41144); assay: Activity against Opioid receptor kappa 1 on electrically stimulated guinea pig ileum using ethylketazocine as the standard agonist.; assay type: functional, tissue-based; how it was run: as §3
[14] = target: Mu-type opioid receptor (Cavia porcellus) (UniProt P97266); assay: Activity against mu receptor on electrically stimulated guinea pig ileum using morphine as the standard agonist (Opioid receptor mu 1); assay type: functional, tissue-based; how it was run: as §3

Chain of Mu-type opioid receptor (P42866 whole entry): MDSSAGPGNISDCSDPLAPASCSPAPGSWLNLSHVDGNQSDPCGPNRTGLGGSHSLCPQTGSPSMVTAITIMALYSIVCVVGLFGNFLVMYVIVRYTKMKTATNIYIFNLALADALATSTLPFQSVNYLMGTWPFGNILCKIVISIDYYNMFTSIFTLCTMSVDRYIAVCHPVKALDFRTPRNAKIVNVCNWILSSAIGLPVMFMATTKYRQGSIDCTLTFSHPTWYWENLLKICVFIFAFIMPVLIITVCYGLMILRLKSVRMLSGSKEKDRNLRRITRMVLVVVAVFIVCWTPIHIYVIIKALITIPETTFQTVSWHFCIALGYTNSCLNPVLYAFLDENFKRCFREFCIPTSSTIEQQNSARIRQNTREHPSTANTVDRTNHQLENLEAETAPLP
Chain of Kappa-type opioid receptor (P33534 whole entry): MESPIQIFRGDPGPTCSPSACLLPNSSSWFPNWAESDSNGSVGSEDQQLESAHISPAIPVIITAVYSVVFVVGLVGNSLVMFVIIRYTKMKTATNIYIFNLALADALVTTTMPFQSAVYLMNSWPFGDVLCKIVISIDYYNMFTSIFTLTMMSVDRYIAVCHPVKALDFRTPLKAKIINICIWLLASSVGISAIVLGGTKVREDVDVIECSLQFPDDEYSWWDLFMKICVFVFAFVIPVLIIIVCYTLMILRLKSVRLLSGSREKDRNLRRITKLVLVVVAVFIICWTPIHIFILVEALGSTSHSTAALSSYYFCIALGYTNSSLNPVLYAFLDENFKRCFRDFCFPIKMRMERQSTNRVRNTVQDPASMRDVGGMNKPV
Chain of Mu-type opioid receptor (Cavia porcellus) (P97266 whole entry): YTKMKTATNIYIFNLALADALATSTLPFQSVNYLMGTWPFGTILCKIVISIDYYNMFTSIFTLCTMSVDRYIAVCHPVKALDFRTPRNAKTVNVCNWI
Chain of Delta-type opioid receptor (Homo sapiens) (P41143 whole entry): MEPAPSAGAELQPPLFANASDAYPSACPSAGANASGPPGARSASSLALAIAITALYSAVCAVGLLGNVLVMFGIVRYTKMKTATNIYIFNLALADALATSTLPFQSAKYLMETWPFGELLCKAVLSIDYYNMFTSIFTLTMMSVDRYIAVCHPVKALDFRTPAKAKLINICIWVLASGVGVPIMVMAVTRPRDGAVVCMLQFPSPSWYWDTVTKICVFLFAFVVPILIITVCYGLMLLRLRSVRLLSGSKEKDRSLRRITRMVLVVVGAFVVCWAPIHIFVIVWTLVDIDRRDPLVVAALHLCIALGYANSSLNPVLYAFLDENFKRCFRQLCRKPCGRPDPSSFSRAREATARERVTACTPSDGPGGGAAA
Chain of Delta-type opioid receptor (P32300 whole entry): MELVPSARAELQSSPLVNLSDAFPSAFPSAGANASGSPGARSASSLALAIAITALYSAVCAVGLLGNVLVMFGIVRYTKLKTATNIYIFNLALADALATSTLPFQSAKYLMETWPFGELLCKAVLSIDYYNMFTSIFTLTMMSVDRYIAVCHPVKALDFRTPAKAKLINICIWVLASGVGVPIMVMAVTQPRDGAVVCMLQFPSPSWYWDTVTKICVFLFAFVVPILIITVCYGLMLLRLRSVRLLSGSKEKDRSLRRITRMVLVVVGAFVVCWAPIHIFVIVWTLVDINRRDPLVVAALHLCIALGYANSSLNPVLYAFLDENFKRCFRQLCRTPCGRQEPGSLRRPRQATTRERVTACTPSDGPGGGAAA
Chain of Delta-type opioid receptor (Mus musculus) (P32300 whole entry): as above
Chain of Kappa-type opioid receptor (Homo sapiens) (P41145 whole entry): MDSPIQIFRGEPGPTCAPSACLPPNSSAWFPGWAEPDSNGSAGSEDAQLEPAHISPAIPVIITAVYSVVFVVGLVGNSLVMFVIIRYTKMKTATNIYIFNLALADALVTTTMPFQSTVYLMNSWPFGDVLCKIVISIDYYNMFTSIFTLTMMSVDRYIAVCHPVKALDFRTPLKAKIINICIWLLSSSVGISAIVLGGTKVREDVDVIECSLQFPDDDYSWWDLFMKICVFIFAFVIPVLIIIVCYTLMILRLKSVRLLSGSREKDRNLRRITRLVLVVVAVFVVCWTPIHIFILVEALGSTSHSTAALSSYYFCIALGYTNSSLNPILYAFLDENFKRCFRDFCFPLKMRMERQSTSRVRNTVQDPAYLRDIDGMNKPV
Chain of Kappa-type opioid receptor (Cavia porcellus) (P41144 whole entry): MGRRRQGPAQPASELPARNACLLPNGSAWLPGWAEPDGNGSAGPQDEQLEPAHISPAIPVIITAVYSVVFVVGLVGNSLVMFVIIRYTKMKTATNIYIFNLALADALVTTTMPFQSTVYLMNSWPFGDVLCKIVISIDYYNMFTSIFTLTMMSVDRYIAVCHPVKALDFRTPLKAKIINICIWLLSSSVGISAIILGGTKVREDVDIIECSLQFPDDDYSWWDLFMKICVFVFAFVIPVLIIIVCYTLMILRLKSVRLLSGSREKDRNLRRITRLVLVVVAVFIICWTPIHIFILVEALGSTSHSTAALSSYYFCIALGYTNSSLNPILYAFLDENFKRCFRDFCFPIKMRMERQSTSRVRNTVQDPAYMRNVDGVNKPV
Chain of Mu-type opioid receptor (Homo sapiens) (P35372 whole entry): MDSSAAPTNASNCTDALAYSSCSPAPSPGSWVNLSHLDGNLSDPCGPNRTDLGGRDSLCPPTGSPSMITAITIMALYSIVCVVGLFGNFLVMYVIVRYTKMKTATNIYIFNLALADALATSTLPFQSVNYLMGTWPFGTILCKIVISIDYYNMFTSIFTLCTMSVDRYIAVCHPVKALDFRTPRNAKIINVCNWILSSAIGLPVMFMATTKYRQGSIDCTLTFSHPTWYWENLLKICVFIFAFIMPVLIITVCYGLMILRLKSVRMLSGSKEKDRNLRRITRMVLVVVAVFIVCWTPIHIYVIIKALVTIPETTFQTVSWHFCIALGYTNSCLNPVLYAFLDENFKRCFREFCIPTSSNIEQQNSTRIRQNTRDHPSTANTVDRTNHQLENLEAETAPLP

| SMILES | Ki [1] [nM] | IC50 ratio [2] | Selectivity ratio [3] | Ke [4] [nM] | Selectivity ratio [5] | Selectivity ratio [6] | Ki [7] [nM] | IC50 ratio [8] | IC50 ratio [9] | Ki (Mu-type opioid receptor) [nM] | Selectivity ratio [10] | IC50 ratio [11] | IC50 ratio [12] | Ke [13] [nM] | Ke [14] [nM] |
| --- | --- | --- | --- | --- | --- | --- | --- | --- | --- | --- | --- | --- | --- | --- | --- |
| CCCCc1c(C)[nH]c2c1C[C@@]1(O)C3Cc4ccc(O)c5c4C1(CCN3CC1CC1)[C@H]2O5 (stereo not given in full) | 12 | 2.1 | 17 | 6.7 | 4.8 | 8 | 39 | 0.95 | 16.8 | 57 | 3.3 | – | – | – | – |
| Cc1[nH]c2c(c1-c1ccccc1)C[C@@]1(O)C3Cc4ccc(O)c5c4C1(CCN3CC1CC1)[C@H]2O5 (stereo not given in full) | – | 0.9 | 1.6 | – | – | 1.6 | – | 0.98 | 1.6 | – | – | – | – | – | – |
| CC(C)Cc1[nH]c2c(c1-c1ccccc1)C[C@@]1(O)C3Cc4ccc(O)c5c4C1(CCN3CC1CC1)[C@H]2O5 (stereo not given in full) | – | 4.1 | 0.2 | – | – | 0.2 | – | 1.3 | 0.76 | – | – | – | – | – | – |
| CCCCc1c(CC(C)C)[nH]c2c1C[C@@]1(O)C3Cc4ccc(O)c5c4C1(CCN3CC1CC1)[C@H]2O5 (stereo not given in full) | – | 0.76 | 10 | 11.4 | – | 10 | – | 0.99 | 9.8 | – | – | – | – | – | – |
| Oc1ccc2c3c1O[C@H]1c4[nH]c(-c5ccccc5)c(-c5ccccc5)c4C[C@@]4(O)C(C2)N(CC2CC2)CCC314 (stereo not given in full) | – | – | 1 | – | – | 1 | – | – | 1.4 | – | – | 1.1 | 1.2 | – | – |
| Cc1c(CC(C)C)[nH]c2c1C[C@@]1(O)C3Cc4ccc(O)c5c4C1(CCN3CC1CC1)[C@H]2O5 (stereo not given in full) | – | 380 | – | 3.3 | – | – | – | 380 | 32 | – | – | – | – | – | – |
| O=C1/C(=C/c2ccccc2)C[C@@]2(O)[C@H]3Cc4ccc(O)c5c4[C@@]2(CCN3CC2CC2)[C@H]1O5 | – | – | 18 | – | – | 2.7 | – | – | – | – | – | – | – | – | – |
| Cc1[nH]c2c(c1C)C[C@@]1(O)C3Cc4ccc(O)c5c4C1(CCN3CC1CC1)[C@H]2O5 (stereo not given in full) | 0.41 | 1.5 | 7 | 14.8 | 95 | 5 | 22 | 1.4 | 7.7 | 39 | 53.7 | – | – | – | – |
| Oc1ccc2c3c1O[C@H]1c4[nH]c5ccccc5c4C[C@@]4(O)[C@@H](C2)N(CC2CC2)CC[C@]314 [NALTRINDOLE] | 0.04 | – | – | – | – | – | 355 | – | – | 6.1 | – | – | – | – | – |
| Cn1c2c(c3c1[C@@H]1Oc4c(O)ccc5c4C14CCN(CC1CC1)C(C5)[C@]4(O)C3)CCCC2 (stereo not given in full) | – | – | – | – | – | – | – | – | – | – | – | – | – | 254 | 158 |
| Oc1ccc2c3c1O[C@H]1c4[nH]ccc4C[C@@]4(O)C(C2)N(CC2CC2)CCC314 (stereo not given in full) | – | – | 0.17 | 3.2 | – | 0.03 | – | – | – | – | – | – | – | 3.2 | 0.65 |
| Oc1ccc2c3c1O[C@H]1c4[nH]cc(-c5ccccc5)c4C[C@@]4(O)C(C2)N(CC2CC2)CCC314 (stereo not given in full) | 2.7 | 2.3 | 0.7 | – | 7.8 | 0.7 | 45 | 2.1 | 1.5 | 21 | 16.7 | – | – | – | – |
| Cc1[nH]c2c(c1Cc1ccccc1)C[C@@]1(O)C3Cc4ccc(O)c5c4C1(CCN3CC1CC1)[C@H]2O5 (stereo not given in full) | 0.35 | 1.3 | 50 | 2.1 | 80 | 50 | 41 | 1.3 | 50 | 28 | 117 | – | – | – | – |
